This is an account of results in ChEMBL document CHEMBL1150387, “Development and experimental validation of a docking strategy for the generation of kinase-targeted libraries” (J Med Chem, 2008).

Assay [1] addresses Protein-tyrosine kinase 6 (Homo sapiens) (UniProt Q13882). As to the kind of experiment: Inhibition of Brk at 10 uM by HTRF assay relative to control. In short, it runs like this: (§1)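 HTRF kinase assay, one panel of kinases. Inhibitor stock 50 µM in 100% DMSO; tested at 10 µM. ATP and substrate at final levels near Km. Final buffer: 50 mM Hepes/NaOH pH 7.4, 40 µM Na3VO4, 0.005% Tween-20, 1 mM DTT, MnCl2 or MgCl2 at kinase-dependent levels. Started by adding ATP/substrate. Reaction run at room temperature, time varied by kinase. Detection mix in 50 mM Hepes pH 7.4, 0.1% BSA, 150 mM KF, incubated ≥1 h at room temperature. Activity expressed as % of uninhibited control; n=2.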

For assay [2], the target named is T1, Calcium/calmodulin-dependent protein kinase type IV (Homo sapiens) (UniProt Q16566).
T1 sequence (whole entry): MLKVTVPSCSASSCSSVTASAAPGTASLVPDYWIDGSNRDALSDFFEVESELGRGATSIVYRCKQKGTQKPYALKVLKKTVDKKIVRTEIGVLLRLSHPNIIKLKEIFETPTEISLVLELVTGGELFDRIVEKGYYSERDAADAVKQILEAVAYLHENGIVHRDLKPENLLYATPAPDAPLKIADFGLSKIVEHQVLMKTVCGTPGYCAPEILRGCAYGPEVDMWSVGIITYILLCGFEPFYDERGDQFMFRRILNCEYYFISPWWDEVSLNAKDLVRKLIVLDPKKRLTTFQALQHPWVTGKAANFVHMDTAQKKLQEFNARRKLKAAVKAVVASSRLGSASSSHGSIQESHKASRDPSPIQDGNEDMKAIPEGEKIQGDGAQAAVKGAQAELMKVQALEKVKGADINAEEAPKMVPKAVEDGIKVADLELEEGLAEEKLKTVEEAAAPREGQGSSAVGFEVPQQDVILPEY
As to the kind of experiment: Inhibition of CaMK4 at 10 uM by HTRF assay relative to control. In short, it runs like this: as §1

Assay [3] addresses Vascular endothelial growth factor receptor 1 (Homo sapiens) (UniProt P17948). As to the kind of experiment: Inhibition of FLT1 at 10 uM by HTRF assay relative to control. In short, it runs like this:
as §1

For assay [4], the target named is Mitogen-activated protein kinase 14 (Homo sapiens) (UniProt Q16539). As to the kind of experiment: Inhibition of p38alpha at 10 uM by HTRF assay relative to control. In short, it runs like this:
as §1

The nature of assay [5]: Inhibition of IRK at 10 uM by HTRF assay relative to control. In short, it runs like this: as §1
For assay [6], the target named is T2, Tyrosine-protein kinase JAK3 (Homo sapiens) (UniProt P52333).
T2 sequence (whole entry): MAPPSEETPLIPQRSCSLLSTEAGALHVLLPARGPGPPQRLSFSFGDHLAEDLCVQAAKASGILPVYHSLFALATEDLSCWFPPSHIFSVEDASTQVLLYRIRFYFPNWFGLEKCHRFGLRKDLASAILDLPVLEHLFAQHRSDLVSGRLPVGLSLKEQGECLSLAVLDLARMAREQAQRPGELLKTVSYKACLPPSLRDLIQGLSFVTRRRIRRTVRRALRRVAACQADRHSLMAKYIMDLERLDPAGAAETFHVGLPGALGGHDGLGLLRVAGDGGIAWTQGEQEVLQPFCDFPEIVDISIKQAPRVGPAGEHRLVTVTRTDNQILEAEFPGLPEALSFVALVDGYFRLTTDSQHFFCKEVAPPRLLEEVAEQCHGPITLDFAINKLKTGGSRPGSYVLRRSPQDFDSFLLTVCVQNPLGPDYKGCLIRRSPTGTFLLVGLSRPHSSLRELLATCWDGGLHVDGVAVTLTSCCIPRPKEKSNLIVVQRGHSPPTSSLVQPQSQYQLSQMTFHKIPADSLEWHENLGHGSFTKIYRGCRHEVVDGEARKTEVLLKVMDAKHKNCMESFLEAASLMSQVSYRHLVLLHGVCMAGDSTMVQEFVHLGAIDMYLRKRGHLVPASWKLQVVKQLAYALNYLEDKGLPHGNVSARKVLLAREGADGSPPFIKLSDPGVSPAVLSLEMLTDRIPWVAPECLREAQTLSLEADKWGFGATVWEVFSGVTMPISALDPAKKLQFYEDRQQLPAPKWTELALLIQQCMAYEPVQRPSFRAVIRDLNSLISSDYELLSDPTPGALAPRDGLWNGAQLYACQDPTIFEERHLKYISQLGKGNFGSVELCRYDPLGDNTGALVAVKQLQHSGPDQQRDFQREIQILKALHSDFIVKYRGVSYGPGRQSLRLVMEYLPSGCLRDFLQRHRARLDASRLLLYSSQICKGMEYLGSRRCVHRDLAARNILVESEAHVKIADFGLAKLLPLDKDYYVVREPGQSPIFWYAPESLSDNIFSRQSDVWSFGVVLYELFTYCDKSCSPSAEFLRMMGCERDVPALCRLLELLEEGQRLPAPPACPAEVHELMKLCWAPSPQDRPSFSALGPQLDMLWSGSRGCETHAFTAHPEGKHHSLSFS
Briefly: Inhibition of JAK3 at 10 uM by HTRF assay relative to control. In short, it runs like this: as §1

For assay [7], the target named is T3, Mitogen-activated protein kinase 12 (Homo sapiens) (UniProt P53778).
T3 sequence (whole entry): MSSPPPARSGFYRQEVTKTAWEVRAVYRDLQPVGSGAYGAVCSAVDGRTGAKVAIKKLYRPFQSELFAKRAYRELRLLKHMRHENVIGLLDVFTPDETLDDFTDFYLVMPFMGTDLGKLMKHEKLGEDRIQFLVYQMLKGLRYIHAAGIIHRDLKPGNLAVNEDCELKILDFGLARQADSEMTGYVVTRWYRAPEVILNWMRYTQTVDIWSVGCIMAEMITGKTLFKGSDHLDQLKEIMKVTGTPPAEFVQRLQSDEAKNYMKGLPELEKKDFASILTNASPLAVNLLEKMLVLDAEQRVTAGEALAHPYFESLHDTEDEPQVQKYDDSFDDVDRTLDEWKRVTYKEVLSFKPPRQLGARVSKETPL
Briefly: Inhibition of p38-gamma at 10 uM by HTRF assay relative to control. In short, it runs like this: as §1

The target in assay [8] is Proto-oncogene tyrosine-protein kinase Src (Homo sapiens) (UniProt P12931). As to the kind of experiment: Inhibition of Src at 10 uM by HTRF assay relative to control. In short, it runs like this:
as §1

Assay [9] has as its target Mitogen-activated protein kinase 9 (Homo sapiens) (UniProt P45984). Briefly: Inhibition of JNK2 at 10 uM by HTRF assay relative to control. In short, it runs like this: as §1
Assay [10] has as its target Cyclin-dependent kinase 2 (Homo sapiens) (UniProt P24941). Briefly: Inhibition of CDK2 at 10 uM by HTRF assay relative to control. In short, it runs like this: as §1
Assay [11] addresses Epidermal growth factor receptor (Homo sapiens) (UniProt P00533). Briefly: Inhibition of EGFR at 10 uM by HTRF assay relative to control. In short, it runs like this: as §1

Sequence of Proto-oncogene tyrosine-protein kinase Src (Homo sapiens) (P12931 2-536 limits assumed): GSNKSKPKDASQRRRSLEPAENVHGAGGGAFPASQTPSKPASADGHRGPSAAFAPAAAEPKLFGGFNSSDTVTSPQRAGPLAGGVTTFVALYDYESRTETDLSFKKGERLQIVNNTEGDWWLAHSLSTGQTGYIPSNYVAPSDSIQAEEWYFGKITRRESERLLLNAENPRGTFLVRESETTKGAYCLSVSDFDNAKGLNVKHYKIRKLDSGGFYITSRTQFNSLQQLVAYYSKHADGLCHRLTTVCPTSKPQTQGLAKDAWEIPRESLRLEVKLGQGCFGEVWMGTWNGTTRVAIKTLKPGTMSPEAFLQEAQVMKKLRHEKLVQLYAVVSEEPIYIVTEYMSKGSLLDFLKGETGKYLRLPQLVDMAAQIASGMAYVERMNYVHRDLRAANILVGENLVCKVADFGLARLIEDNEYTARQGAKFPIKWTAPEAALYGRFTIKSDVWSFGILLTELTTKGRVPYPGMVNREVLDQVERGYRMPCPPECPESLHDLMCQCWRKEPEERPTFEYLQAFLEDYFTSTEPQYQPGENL
Sequence of Epidermal growth factor receptor (Homo sapiens) (P00533 whole entry): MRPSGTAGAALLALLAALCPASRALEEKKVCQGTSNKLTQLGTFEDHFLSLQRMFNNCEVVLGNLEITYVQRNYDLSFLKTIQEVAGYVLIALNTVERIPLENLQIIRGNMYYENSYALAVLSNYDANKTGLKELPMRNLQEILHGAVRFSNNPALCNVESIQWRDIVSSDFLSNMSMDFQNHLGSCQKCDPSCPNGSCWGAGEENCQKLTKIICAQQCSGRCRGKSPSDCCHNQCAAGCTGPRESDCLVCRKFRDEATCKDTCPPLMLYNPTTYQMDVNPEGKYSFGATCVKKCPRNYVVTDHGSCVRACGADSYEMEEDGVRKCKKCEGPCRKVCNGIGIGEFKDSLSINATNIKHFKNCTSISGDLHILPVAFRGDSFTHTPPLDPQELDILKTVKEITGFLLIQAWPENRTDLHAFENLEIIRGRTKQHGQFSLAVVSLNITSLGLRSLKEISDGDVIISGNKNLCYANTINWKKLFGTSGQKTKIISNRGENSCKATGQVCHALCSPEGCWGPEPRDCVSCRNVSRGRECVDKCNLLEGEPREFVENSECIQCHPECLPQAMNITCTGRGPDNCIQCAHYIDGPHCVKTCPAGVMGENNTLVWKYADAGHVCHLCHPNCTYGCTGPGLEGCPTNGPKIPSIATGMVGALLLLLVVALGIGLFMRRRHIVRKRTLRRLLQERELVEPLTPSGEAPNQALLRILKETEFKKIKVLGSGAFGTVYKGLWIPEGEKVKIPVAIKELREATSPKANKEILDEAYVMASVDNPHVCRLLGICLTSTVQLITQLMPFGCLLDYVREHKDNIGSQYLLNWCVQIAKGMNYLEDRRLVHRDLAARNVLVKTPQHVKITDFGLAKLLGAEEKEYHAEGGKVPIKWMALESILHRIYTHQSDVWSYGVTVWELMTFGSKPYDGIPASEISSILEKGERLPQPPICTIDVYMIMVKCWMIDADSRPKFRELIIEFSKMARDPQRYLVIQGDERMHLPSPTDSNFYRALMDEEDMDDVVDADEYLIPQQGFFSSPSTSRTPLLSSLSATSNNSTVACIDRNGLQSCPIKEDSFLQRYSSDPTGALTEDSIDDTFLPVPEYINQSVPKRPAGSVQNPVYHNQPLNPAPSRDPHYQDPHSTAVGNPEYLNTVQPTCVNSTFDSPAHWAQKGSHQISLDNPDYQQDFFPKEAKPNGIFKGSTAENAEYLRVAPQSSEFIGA
Sequence of Protein-tyrosine kinase 6 (Homo sapiens) (Q13882 whole entry, looked up): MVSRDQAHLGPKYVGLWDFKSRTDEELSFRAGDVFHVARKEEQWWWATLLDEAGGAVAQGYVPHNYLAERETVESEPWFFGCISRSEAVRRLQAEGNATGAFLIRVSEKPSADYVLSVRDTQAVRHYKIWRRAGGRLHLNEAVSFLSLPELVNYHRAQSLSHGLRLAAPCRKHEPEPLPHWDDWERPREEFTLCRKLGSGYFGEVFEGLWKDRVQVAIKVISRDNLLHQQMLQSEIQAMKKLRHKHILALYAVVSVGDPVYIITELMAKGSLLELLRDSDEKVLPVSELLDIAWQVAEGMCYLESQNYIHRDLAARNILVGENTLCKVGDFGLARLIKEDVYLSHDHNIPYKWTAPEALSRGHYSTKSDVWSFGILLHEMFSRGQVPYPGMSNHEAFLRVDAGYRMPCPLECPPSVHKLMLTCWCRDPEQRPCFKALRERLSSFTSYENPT
Sequence of Mitogen-activated protein kinase 9 (Homo sapiens) (P45984 whole entry, looked up): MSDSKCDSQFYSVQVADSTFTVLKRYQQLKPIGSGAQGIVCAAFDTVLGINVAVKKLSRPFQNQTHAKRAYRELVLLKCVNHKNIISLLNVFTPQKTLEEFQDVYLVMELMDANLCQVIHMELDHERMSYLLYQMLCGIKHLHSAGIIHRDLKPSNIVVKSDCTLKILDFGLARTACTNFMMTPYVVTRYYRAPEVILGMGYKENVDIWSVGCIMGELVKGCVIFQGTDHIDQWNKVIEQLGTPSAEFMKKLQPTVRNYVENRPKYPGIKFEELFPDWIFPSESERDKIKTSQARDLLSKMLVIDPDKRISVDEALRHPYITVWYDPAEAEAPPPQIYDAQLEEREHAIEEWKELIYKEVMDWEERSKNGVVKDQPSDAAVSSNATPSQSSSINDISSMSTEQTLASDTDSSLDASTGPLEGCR
Sequence of Mitogen-activated protein kinase 14 (Homo sapiens) (Q16539 whole entry): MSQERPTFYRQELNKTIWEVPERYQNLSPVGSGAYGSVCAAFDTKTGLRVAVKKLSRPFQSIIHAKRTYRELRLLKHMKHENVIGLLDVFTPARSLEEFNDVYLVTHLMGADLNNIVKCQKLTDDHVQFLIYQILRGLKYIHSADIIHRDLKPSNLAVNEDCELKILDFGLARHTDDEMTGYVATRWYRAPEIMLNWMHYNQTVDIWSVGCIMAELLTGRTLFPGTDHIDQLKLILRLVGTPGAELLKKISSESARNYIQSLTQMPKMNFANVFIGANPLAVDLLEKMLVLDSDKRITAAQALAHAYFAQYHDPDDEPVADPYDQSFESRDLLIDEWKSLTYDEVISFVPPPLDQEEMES
Sequence of Vascular endothelial growth factor receptor 1 (Homo sapiens) (P17948 whole entry): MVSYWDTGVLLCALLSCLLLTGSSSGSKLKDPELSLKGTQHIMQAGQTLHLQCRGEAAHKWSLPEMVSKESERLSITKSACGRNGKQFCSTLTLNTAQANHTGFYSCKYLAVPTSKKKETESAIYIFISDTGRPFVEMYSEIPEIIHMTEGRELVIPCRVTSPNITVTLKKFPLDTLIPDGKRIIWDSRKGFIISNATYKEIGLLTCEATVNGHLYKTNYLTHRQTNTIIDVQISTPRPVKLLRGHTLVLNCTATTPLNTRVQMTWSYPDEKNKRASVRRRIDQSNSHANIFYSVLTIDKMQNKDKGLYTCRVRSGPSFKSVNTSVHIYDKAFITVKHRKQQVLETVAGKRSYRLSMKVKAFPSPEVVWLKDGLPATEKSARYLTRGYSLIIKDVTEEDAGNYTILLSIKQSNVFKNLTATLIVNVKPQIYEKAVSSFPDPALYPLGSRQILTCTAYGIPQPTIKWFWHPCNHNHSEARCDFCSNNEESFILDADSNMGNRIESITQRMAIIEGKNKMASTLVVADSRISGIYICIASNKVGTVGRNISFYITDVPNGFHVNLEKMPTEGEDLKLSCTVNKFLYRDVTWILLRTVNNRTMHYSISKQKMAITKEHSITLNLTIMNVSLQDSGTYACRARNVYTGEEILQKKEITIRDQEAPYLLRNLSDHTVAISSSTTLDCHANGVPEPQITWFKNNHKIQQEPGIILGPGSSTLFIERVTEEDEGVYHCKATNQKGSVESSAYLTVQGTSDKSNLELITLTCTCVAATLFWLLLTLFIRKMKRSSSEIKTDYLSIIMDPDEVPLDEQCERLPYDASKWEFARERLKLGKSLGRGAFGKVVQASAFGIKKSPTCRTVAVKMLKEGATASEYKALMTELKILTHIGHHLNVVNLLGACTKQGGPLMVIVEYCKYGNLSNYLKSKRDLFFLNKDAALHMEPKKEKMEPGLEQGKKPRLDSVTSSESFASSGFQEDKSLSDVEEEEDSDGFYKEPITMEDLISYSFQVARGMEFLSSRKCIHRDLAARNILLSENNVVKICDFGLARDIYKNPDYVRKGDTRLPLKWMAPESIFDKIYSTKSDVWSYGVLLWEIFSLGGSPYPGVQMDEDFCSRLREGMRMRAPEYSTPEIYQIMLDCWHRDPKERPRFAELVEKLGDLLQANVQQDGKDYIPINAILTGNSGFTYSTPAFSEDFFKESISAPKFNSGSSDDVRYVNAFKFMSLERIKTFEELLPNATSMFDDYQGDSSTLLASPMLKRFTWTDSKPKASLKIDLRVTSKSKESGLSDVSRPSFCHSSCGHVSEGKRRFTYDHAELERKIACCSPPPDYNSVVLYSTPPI

Consider `Nc1nc(Nc2ccc3ncsc3c2)cc(N2CCC[C@H]2C(=O)NCCc2cccc(I)c2)n1`, for which the inhibition worked out at 0% in assay [1]; 0% in assay [2]; 1% in assay [3]; 10% in [4]; 0% in assay [5]; 16% in [6]. For the same molecule, the inhibition in [7] stood at 2%; in assay [8] it was 0%; in [9], 5%; in assay [10], 5%; in [11] it was 0%.
With `Cc1cccc(N(C)c2cc(Nc3cccc(C(=O)NCc4ccncc4)c3)ncn2)c1`, the inhibition in assay [1] stood at 0%; in assay [2] it was 0%; in assay [3], 0%; in assay [4], 8%; in assay [5], 0%; in assay [6], 0%. For the same molecule, the inhibition was found to be 3% in [7]; 26% in assay [8]; 21% in [9]; 20% in assay [10]; 100% in assay [11].
For `Nc1nc(Nc2ccc3ncsc3c2)cc(N2CCC[C@H]2C(=O)N[C@@H](CO)c2ccccc2)n1`, the inhibition in assay [1] came to 4%; in [2], 0%; in assay [3], 5%; in assay [4], 7%; in assay [5], 1%; in assay [6], 6%. The inhibition in assay [7] came to 1%; in [8], 0%; in assay [9], 4%; in assay [10] it was 1%; in assay [11], 2%.
Take `O=C(NC1Cc2ccccc2C1)c1cccc(Nc2ccnc(N3CCN(c4ccccc4)CC3)n2)c1`: the inhibition is 0% in [1]; 0% in assay [2]; 0% in assay [3]; 1% in assay [4]; 0% in [5]; 0% in [6]. The inhibition worked out at 2% in assay [7]; 9% in assay [8]; 3% in [9]; 2% in assay [10]; 0% in assay [11].
On to `Nc1nc(Nc2ccc(C(=O)NCCc3ccncc3)cc2)cc(N2CCOCC2)n1`, for which the inhibition in [1] was found to be 0%; in assay [2], 0%; in [3] it was 0%; in assay [4], 10%; in assay [5] it was 0%; in assay [6], 0%. The inhibition in assay [7] came to 3%; in assay [8] it was 3%; in assay [9] it was 5%; in assay [10], 2%; in assay [11], 0%.
As to `Cc1cccc(N(C)c2cc(Nc3cccc(C(=O)N(C)CCc4ccccn4)c3)ncn2)c1`, the inhibition was found to be 11% in [1]; 0% in assay [2]; 3% in assay [3]; 5% in [4]; 0% in assay [5]; 7% in assay [6]. Besides, the inhibition in [7] came to 1%; in assay [8] it was 15%; in [9], 4%; in assay [10] it was 21%; in [11], 97%.
For `Cc1cccc(N(C)c2cc(N3CCN(CC(=O)Nc4nc(-c5ccccc5)cs4)CC3)ncn2)c1`, the inhibition in assay [1] amounted to 22%; in assay [2], 0%; in assay [3], 14%; in assay [4], 0%; in [5] it was 0%; in assay [6], 0%. Further, the inhibition in assay [7] turned out to be 3%; in assay [8], 0%; in assay [9] it was 0%; in [10], 2%; in assay [11], 0%.
For the molecule `CC(=O)N1CCN(C(=O)c2cccc(Nc3cc(N(C)c4cccc(C)c4)ncn3)c2)CC1`, the inhibition was 1% in assay [1]; 0% in assay [2]; 5% in [3]; 4% in [4]; 0% in assay [5]; 15% in assay [6]. The inhibition was 3% in assay [7]; 17% in [8]; 7% in assay [9]; 9% in assay [10]; 99% in [11].
As for `Cc1cccc(Oc2ccnc(N3CCN(CC(=O)Nc4cccc5c4CCCC5)CC3)n2)c1`, the inhibition in assay [1] was 0%; in assay [2], 0%; in assay [3], 0%; in assay [4], 16%; in [5], 0%; in assay [6], 0%. Also, the inhibition is 0% in [7]; 5% in [8]; 2% in [9]; 4% in assay [10]; 0% in assay [11].
